Data as given in ChEMBL document CHEMBL1687867, “Thiazolidione derivatives as novel antibiofilm agents: design, synthesis, biological evaluation, and structure-activity relationships” (2011).
≈ marks a conversion by molar mass, not a printed value.

Key:
[1] = test system: Staphylococcus epidermidis; experiment: Antibacterial activity against Staphylococcus epidermidis ATCC 35984 assessed as inhibition of biofilm production after 6 hrs; type: functional, RP62A; details: in the assay text read “after 18 hrs” for “after 6 hrs”
Method in brief: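 Young S. epidermidis biofilm grown 6 h at 37 °C in TSB with glucose in microtiter wells, washed four times with PBS, then exposed to fresh TSB carrying serially diluted compounds for 18 h at 37 °C. After PBS washes, methanol fixation 15 min, air drying and crystal violet staining. Washed dried biofilm served as blank (subtracted), TSB-only biofilm as positive control; triplicate wells, three repeats.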

[2] = test system: Staphylococcus epidermidis; experiment: Antibacterial activity against Staphylococcus epidermidis ATCC 35984 by broth microdilution method; type: functional; details: RP62A
Method in brief: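 MIC determined by CLSI broth microdilution […].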

[3] = test system: Staphylococcus epidermidis; experiment: Antibacterial activity against Staphylococcus epidermidis ATCC 35984 assessed as inhibition of biofilm production after 18 hrs

| Compound | MIC [2] | Biofilm inhibitory concentration [1] | INH [3] |
| --- | --- | --- | --- |
| Cc1ccc(/N=C2/S/C(=C\c3ccc(-c4cccc(C(=O)O)c4)o3)C(=O)N2c2ccc(C)cc2)cc1 | 6.25 µM (≈ 3.09 µg/mL) | 12.5 µM | – |
| CCOC(=O)C1=C(c2ccccc2)N=c2s/c(=C\c3ccc(-c4cccc(C(=O)O)c4)o3)c(=O)n2C1c1ccccc1 (stereo not given) | > 200 µM | >200 µM | – |
| CCOC(=O)C1=C(c2ccccc2)N=c2s/c(=C\c3ccc(-c4cccc(C(=O)OC)c4)o3)c(=O)n2C1c1ccc(OC)cc1 (stereo not given) | > 200 µM | >200 µM | – |
| CCOC(=O)C1=C(c2ccccc2)N=c2s/c(=C\c3ccc(N(C)C)cc3)c(=O)n2C1c1ccc(OC)cc1 (stereo not given) | > 200 µM | >200 µM | – |
| CCOC(=O)C1=C(c2ccccc2)N=c2s/c(=C\c3cccc([N+](=O)[O-])c3)c(=O)n2C1c1ccc(OC)cc1 (stereo not given) | > 200 µM | >200 µM | – |
| CCOC(=O)C1=C(c2ccccc2)N=c2s/c(=C\c3ccc(O)c(OC)c3)c(=O)n2C1c1ccc(OC)cc1 (stereo not given) | > 200 µM | >200 µM | – |
| CCOC(=O)C1=C(c2ccccc2)N=c2s/c(=C\c3ccc(O)cc3)c(=O)n2C1c1ccc(OC)cc1 (stereo not given) | > 200 µM | >200 µM | – |
| CCOC(=O)C1=C(c2ccccc2)N=c2s/c(=C\c3ccc(OCC(=O)O)cc3)c(=O)n2C1c1ccc2c(c1)OCO2 (stereo not given) | 25 µM (≈ 14.6 µg/mL) | 50 µM | – |
| Cc1ccccc1/N=C1/S/C(=C\c2ccc(-c3ccc(C(=O)O)cc3)o2)C(=O)N1c1ccccc1C | 3.12 µM (≈ 1.55 µg/mL) | – | 6.25 µM |
| CCOC(=O)C1=C(c2ccccc2)N=c2s/c(=C\c3ccc(-c4cccc(C(=O)O)c4)o3)c(=O)n2C1c1ccc2c(c1)OCO2 (stereo not given) | 6.25 µM (≈ 3.88 µg/mL) | 25 µM | – |

The next lines start with results.

| MIC [2] | Compound | Biofilm inhibitory concentration [1] | INH [3] |
| --- | --- | --- | --- |
| 25 µM (≈ 14.3 µg/mL) | CCOC(=O)C1=C(c2ccccc2)N=c2s/c(=C\c3ccc(OCC(=O)O)cc3)c(=O)n2C1c1ccc(OC)cc1 (stereo not given) | 50 µM | – |
| 6.25 µM (≈ 3.79 µg/mL) | CCOC(=O)C1=C(c2ccccc2)N=c2s/c(=C\c3ccc(-c4cccc(C(=O)O)c4)o3)c(=O)n2C1c1ccc(OC)cc1 (stereo not given) | 25 µM | – |
| > 200 µM | CCOC(=O)C1=C(c2ccccc2)N=c2s/c(=C\c3ccc(-c4cccc(C(=O)OC)c4)o3)c(=O)n2C1c1ccccc1 (stereo not given) | >200 µM | – |
| > 200 µM | CCOC(=O)C1=C(c2ccccc2)N=c2s/c(=C\c3cccc(O)c3)c(=O)n2C1c1ccc(OC)cc1 (stereo not given) | >200 µM | – |
| 12.5 µM (≈ 6.48 µg/mL) | COc1ccc(C/N=C2/S/C(=C\c3ccc(OCC(=O)O)cc3)C(=O)N2Cc2ccc(OC)cc2)cc1 | 25 µM | – |
| 50 µM (≈ 27.7 µg/mL) | COc1ccc(C/N=C2/S/C(=C\c3ccc(-c4cccc(C(=O)O)c4)o3)C(=O)N2Cc2ccc(OC)cc2)cc1 | – | – |
| 6.25 µM (≈ 3.29 µg/mL) | COc1ccc(/N=C2/S/C(=C\c3ccc(-c4cccc(C(=O)O)c4)o3)C(=O)N2c2ccc(OC)cc2)cc1 | – | 6.25 µM |
| 12.5 µM (≈ 6.18 µg/mL) | Cc1ccccc1/N=C1/S/C(=C\c2ccc(-c3cccc(C(=O)O)c3)o2)C(=O)N1c1ccccc1C | 25 µM | – |
